Columns and labels:
[1] = Elimination rate constant in human THP1 cells at 3 ug/ml after 10 mins by HPLC; type: ADME, cell-based; settings: THP-1 cells
Serum [2] = assay: AUC (OBS) in BALB/c mouse serum at 4 to 5 mg/kg, iv administered as single bolus dose by HPLC; type: ADME, organism-based; set-up: dose 4-5 mg/kg, route intravenous; settings: in vivo
Serum [3] = assay: AUC (OBS) in BALB/c mouse serum at 4 to 5 mg/kg administered as inhalable bolus dose by HPLC; type: ADME, organism-based; set-up: dose 4-5 mg/kg; settings: in vivo, inhaled_or_intranasal
How it was run: (§1)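 BALB/c mice (25–30 g, either sex, groups of 4) given 100 μg drug by dry-powder inhalation of spray-dried polylactide microparticles (~10 mg charged, fluidized by 30 actuations over 30 s, nose-only). Noncompartmental extravascular-bolus fit; mean ± SD.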

[4] = Plasma concentration in BALB/c mouse at 4 to 5 mg/kg, iv administered as single bolus dose by HPLC; type: ADME, organism-based; set-up: dose 4-5 mg/kg, route intravenous
Mus musculus [5] = assay: (§2) Clearance in BALB/c mouse at 4 to 5 mg/kg administered as inhalable bolus dose by HPLC; type: ADME, organism-based; set-up: dose 4-5 mg/kg; settings: in vivo, inhaled_or_intranasal; how it was run: as §1
[6] = Elimination rate constant in human THP1 cells at 3 ug/ml administered as microparticles after 10 mins by HPLC; type: ADME, cell-based; settings: THP-1 cells
How it was run: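 THP-1 cells (10⁶/well) were differentiated with PMA for 14 h, washed, and rested 10 h. Microparticles (12 μg/ml, drug-equivalent 3 μg/ml) were added for 2 h, then washed out. Duplicate wells were lysed by freeze-thaw at serial times and analyzed by HPLC. A one-compartment model with no lag and first-order elimination was fitted.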

[7] = Plasma concentration in BALB/c mouse at 4 to 5 mg/kg administered as inhalable bolus dose by HPLC; type: ADME, organism-based; set-up: dose 4-5 mg/kg; settings: inhaled or intranasal; how it was run: as §1
Mus musculus [8] = assay: Volume of distribution in BALB/c mouse at 4 to 5 mg/kg, iv administered as single bolus dose by HPLC; type: ADME, organism-based; set-up: dose 4-5 mg/kg, route intravenous; settings: in vivo
[9] = Clearance in BALB/c mouse at 4 to 5 mg/kg, iv administered as single bolus dose by HPLC; type: ADME, organism-based; set-up: dose 4-5 mg/kg, route intravenous; settings: in vivo
[10] = Cmax in 10^6 mouse alveolar macrophages at 4 to 5 mg/kg administered as inhalable dose measured 6 hrs postinhalation by HPLC; type: ADME, organism-based, Macrophage; set-up: dose 4-5 mg/kg; settings: in vivo, inhaled_or_intranasal
How it was run: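 Mice inhaled 100 μg drug as dry-powder microparticles. Four animals per time point were anesthetized, and lungs were lavaged with chilled saline containing 0.5 mM EDTA. Recovered alveolar macrophages were counted by hemocytometer and extracted. Drug was measured by HPLC-UV and expressed per 10⁶ cells.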

[11] = Cmax in 10^6 mouse alveolar macrophages at 4 to 5 mg/kg, iv measured after 4 hrs by HPLC; type: ADME, organism-based, BALB/c, Macrophage; set-up: dose 4-5 mg/kg, route intravenous; settings: in vivo
How it was run: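 After a 100 μg i.v. caudal-vein dose, four mice per time point underwent bronchoalveolar lavage with chilled saline plus 0.5 mM EDTA. Macrophages in the lavage were counted by hemocytometer and lysed, and drug was quantified by HPLC-UV per 10⁶ cells.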

Mus musculus [12] = assay: Volume of distribution in BALB/c mouse at 4 to 5 mg/kg administered as inhalable bolus dose by HPLC; type: ADME, organism-based; set-up: dose 4-5 mg/kg; settings: in vivo, inhaled_or_intranasal; how it was run: as §1
[13] = Half life in BALB/c mouse serum at 4 to 5 mg/kg administered as inhalable bolus dose by HPLC; type: ADME, organism-based; set-up: dose 4-5 mg/kg; settings: inhaled or intranasal; how it was run: as §1
[14] = as §2; type: ADME, organism-based; set-up: dose 4-5 mg/kg; settings: BALB/c, in vivo, inhaled or intranasal; how it was run: as §1
[15] = Half life in BALB/c mouse serum at 4 to 5 mg/kg, iv administered as single bolus dose by HPLC; type: ADME, organism-based; set-up: dose 4-5 mg/kg, route intravenous

k el at 10 min, 3 ug/ml [1] | AUC (Serum [2]) | AUC (Serum [3]) | Cmax [4] | CL (Mus musculus [5]) | k el at 10 min, 3 ug/ml [6] | Cmax [7] | Vz (Mus musculus [8]) | clearance [9] | Cmax [10] | Cmax [11] | Vz (Mus musculus [12]) | half-life [13] | CL/F [14] | half-life [15] | SMILES
9.44e-06 s⁻¹ | 16.64 µg/mL/h | 55.34 µg/mL/h | 3240 ng/mL | 63.9 mL/h | 0.000102 s⁻¹ | 2370 ng/mL | 41.34 mL | 0.0738 mL/min | 0.56 µg | 0.29 µg | 1670 mL |  |  |  | NNC(=O)c1ccncc1 [ISONIAZID]
1.39e-06 s⁻¹ | 90.82 µg/mL/h | 109.35 µg/mL/h | 3470 ng/mL |  | 1.67e-05 s⁻¹ | 1590 ng/mL | 29.52 mL | 0.017 mL/min | 1.65 µg | 0.32 µg | 2308.84 mL | 4.98 days | 0.195 mL/min | 1210 min | CO[C@H]1/C=C/O[C@@]2(C)Oc3c(C)c(O)c4c(c3C2=O)C2=NC3(CCN(CC(C)C)CC3)NC2=C(NC(=O)/C(C)=C\C=C\[C@H](C)[C@H](O)[C@@H](C)[C@@H](O)[C@@H](C)[C@H](OC(C)=O)[C@@H]1C)C4=O [RIFABUTIN]
